# In ChEMBL document CHEMBL1147988, “Synthesis of bridged piperazines with sigma receptor affinity” (Eur J Med Chem, 2007):
# Assays:
# [1] = Displacement of [3H]MK-801 from NMDA receptor in guinea pig brain membrane; assay type: cell membranes, Cavia porcellus
# [2] = target: Mu-type opioid receptor (Cavia porcellus) (UniProt P97266); experiment: Displacement of [3H]DAMGO from mu opioid receptor in guinea pig brain membrane at 10 uM; assay type: cell membranes
# In short: (§1)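 Single-point screen: percent inhibition of radioligand binding to guinea pig brain membranes with test compound at 10 µM.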
# [3] = target: Sigma non-opioid intracellular receptor 1 (Cavia porcellus, UniProt Q60492); experiment: Displacement of [3H](+)-pentazocine from sigma 1 receptor in guinea pig brain membrane; assay type: cell membranes
# Sigma 2 receptor = experiment: Displacement of [3H]ditolylguanidine from sigma 2 receptor in Sprague-Dawley rat liver membrane; assay type: cell membranes
# [4] = target: Kappa-type opioid receptor (Cavia porcellus, UniProt P41144); experiment: Displacement of [3H]U-69593 from kappa opioid receptor in guinea pig brain membrane; assay type: cell membranes
# Cavia porcellus = organism: Cavia porcellus; experiment: Displacement of [3H]MK-801 from NMDA receptor in guinea pig brain membrane at 10 uM; assay type: cell membranes; in short: as §1
# [5] = target: Kappa-type opioid receptor (Cavia porcellus) (UniProt P41144); experiment: Displacement of [3H]U-69593 from kappa opioid receptor in guinea pig brain membrane at 10 uM; assay type: cell membranes
# In short: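 Single-concentration test reported as percent inhibition of [3H]-U-69593 binding to guinea pig brain membranes. All experiments run in triplicate. Glass fibre filters presoaked 2 h at 4 °C in 0.5% polyethylenimine, then harvested by filtration. Bound radioactivity counted by liquid scintillation at 66% counting efficiency.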
# Mu-type opioid receptor = Mu-type opioid receptor (Cavia porcellus, UniProt P97266); experiment: Displacement of [3H]DAMGO from mu opioid receptor in guinea pig brain membrane; assay type: cell membranes
# [6] = target: Sigma non-opioid intracellular receptor 1 (Cavia porcellus) (UniProt Q60492); experiment: Selectivity for guinea pig sigma 1 receptor over rat sigma 2 receptor
# Sequence of Sigma non-opioid intracellular receptor 1 (Cavia porcellus) (Q60492 whole entry): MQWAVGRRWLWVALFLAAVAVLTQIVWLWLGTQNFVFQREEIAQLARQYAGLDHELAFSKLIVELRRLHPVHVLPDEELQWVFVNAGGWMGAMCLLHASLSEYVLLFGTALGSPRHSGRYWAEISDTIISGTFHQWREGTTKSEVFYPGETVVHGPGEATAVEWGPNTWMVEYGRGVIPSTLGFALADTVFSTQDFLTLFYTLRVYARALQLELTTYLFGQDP
# Sequence of Mu-type opioid receptor (P97266 whole entry): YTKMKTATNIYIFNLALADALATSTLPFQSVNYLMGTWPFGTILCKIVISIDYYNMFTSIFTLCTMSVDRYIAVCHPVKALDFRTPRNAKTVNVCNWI
# Sequence of Mu-type opioid receptor (Cavia porcellus) (P97266 whole entry): as above
# Sequence of Sigma non-opioid intracellular receptor 1 (Q60492 whole entry): as the sequence (Q60492 whole entry) above
# Sequence of Kappa-type opioid receptor (P41144 whole entry): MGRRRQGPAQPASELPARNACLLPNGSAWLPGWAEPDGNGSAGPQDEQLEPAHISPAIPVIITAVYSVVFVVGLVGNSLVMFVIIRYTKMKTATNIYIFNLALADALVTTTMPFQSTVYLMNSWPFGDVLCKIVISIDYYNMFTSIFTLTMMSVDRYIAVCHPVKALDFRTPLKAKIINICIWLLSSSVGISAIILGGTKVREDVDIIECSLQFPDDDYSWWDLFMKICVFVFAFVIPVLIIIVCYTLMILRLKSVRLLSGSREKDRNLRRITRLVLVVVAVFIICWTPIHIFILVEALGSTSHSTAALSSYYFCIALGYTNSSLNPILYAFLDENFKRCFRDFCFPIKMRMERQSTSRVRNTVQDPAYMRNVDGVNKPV
# Sequence of Kappa-type opioid receptor (Cavia porcellus) (P41144 whole entry): as above
SMILES,Ki [1],inhibition [2],Ki [3],Ki (Sigma 2 receptor),Ki [4],inhibition (Cavia porcellus),inhibition [5],Ki (Mu-type opioid receptor),Selectivity ratio [6]
c1ccc(C2(N3CCCCC3)CCCCC2)cc1 [PHENCYCLIDINE],28 nM,,,,,,,,
CO[C@@H]1CC[C@H]2CN(C)[C@@H]1CN2Cc1ccccc1,,21.5%,1350 nM,327 nM,3590 nM,8.7%,,,
"CN1CC2CCC(O)C1CN2Cc1ccccc1 (single isomer, unassigned; form 1) [listing 1 of 2 here]",,4.7%,,,,13.7%,13.2%,,
O[C@@H]1CCC2CN(CCc3ccccc3)C1CN2Cc1ccccc1 (some centres undefined),,,33.3 nM,343 nM,2460 nM,21.9%,,4960 nM,
CCCCN1CC2CCC(O)C1CN2Cc1ccccc1 (centres undefined),,37.9%,23.4 nM,447 nM,1600 nM,52.3%,,,
"OC1CCC2CN(CCc3ccccc3)C1CN2Cc1ccccc1 (single isomer, unassigned)",,,29.5 nM,588 nM,1290 nM,20.6%,,4050 nM,
"CN1CC2CCC(O)C1CN2Cc1ccccc1 (single isomer, unassigned; form 2) [listing 1 of 2 here]",,8.5%,,,,21%,12.6%,,
COC1CCC2CN(CCc3ccccc3)C1CN2Cc1ccccc1 (centres undefined),,68.6%,76 nM,297 nM,5020 nM,50.5%,,,
COC1(OC)CC[C@H]2CN(C)[C@@H]1CN2Cc1ccccc1,,27.6%,3500 nM,1830 nM,> 10000 nM,44.3%,,,
"CN1CC2CCC(O)C1CN2Cc1ccccc1 (single isomer, unassigned; form 1) [listing 2 of 2 here]",,,4970 nM,2890 nM,,,,,
CN[C@]1(c2ccccc2Cl)CCCCC1=O [ESKETAMINE],108 nM,,,,,,,,
CCCCN1CC2CCC(OCc3ccccc3)C1CN2Cc1ccccc1 (centres undefined),,,39.5 nM,820 nM,1110 nM,21.5%,,3320 nM,21
c1ccc(CCN2CC3CCC(OCc4ccccc4)C2CN3Cc2ccccc2)cc1 (centres undefined),,34.8%,175 nM,628 nM,2230 nM,16.4%,,,
CCCCN1CC2CCC(OC)C1CN2Cc1ccccc1 (centres undefined),,37.4%,13.2 nM,219 nM,157 nM,55.5%,,,16
CN1C[C@@H]2CC[C@@H](OCc3ccccc3)[C@H]1CN2Cc1ccccc1,,70.4%,16.2 nM,30.4 nM,585 nM,0%,,,
"CN1CC2CCC(O)C1CN2Cc1ccccc1 (single isomer, unassigned; form 2) [listing 2 of 2 here]",,,2400 nM,4180 nM,,,,,
